# Assay results published in ChEMBL document CHEMBL1122896, “Comparative computer graphics and solution studies of the DNA interaction of substituted anthraquinones based on doxorubicin and mitoxantrone” (1985).
# Key:
# Nucleic Acid [1] = assay: Concentration to give comigration of ccc PM-2 DNA with nicked PM-2 DNA under electrophoresis was evaluated.; type: nucleic-acid assay; settings: unidentified phage
# Outline: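 Agarose tube gels (1%, pH 7.4 Tris-Cl/EDTA/NaCl/acetate buffer) contained drug at final 0.00–1.00 µg/mL. PM-2 ccc-DNA was loaded with drug at a 5:1 DNA phosphate:drug ratio and run at 45 V, 20–25 °C, for 3–4 h. Gels were stained with ethidium. The critical concentration is where ccc-DNA comigrates with nicked PM-2 DNA.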
# Mus musculus [2] = assay: In vivo antileukemic activity against P-388 cells in mice and the treated /control value was determined at schedule Q04Dx03 at a dose of 16 mg/kg
# Mus musculus [3] = assay: In vivo antileukemic activity against P-388 cells in mice and the treated /control value was determined at schedule Q01Dx01 at a dose of 8 mg/kg; type: functional
# Outline: (§1)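 Mice bearing P-388 leukaemia received the hydrochloride salts as a single dose on day 3 after inoculation (Q01D×01). Activity is expressed as treated/control (T/C).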
# Nucleic Acid [4] = assay: Compound was evaluated for DNA binding affinity; type: nucleic-acid assay; settings: Bos taurus
# Outline: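 Drug solution (5 × 10^-5 M, 3 mL; three samples) was titrated with sequential aliquots of 2.5 × 10^-3 M DNA. Absorbance was read at the unbound-drug λmax after equilibration, against a buffer blank. Free and bound drug were derived from the fractional decrease in extinction. Affinity K and site number n were taken from a Scatchard plot.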
# Mus musculus [5] = assay: In vivo antileukemic activity against P-388 cells in mice and the treated /control value was determined at schedule Q04Dx03 at a dose of 4 mg/kg
# HeLa [6] = assay: Antiproliferative effect against HeLa cell lines at a concentration of 10.0 uM; type: functional, Homo sapiens
# HEp-2 [7] = assay: Antiproliferative effect against Hep2 cell lines at a concentration of 10.0 uM; type: functional, Homo sapiens
# Mus musculus [8] = assay: In vivo antileukemic activity against P-388 cells in mice and the treated /control value was determined at schedule Q01Dx01 at a dose of 4 mg/kg; type: functional; outline: as §1
# Mus musculus [9] = assay: In vivo antileukemic activity against P-388 cells in mice and the treated /control value was determined at schedule Q04Dx03 at a dose of 8 mg/kg
# Mus musculus [10] = assay: In vivo antileukemic activity against P-388 cells in mice and the treated /control value was determined at schedule Q01Dx01 at a dose of 2 mg/kg; type: functional; outline: as §1
# HEp-2 [11] = assay: Antiproliferative effect against Hep2 cell lines at a concentration of 1 uM; type: functional, Homo sapiens
# HeLa [12] = assay: Antiproliferative effect against HeLa cell lines at a concentration of 1 uM; type: functional, Homo sapiens
# Mus musculus [13] = assay: In vivo antileukemic activity against P-388 cells in mice and the treated /control value was determined at schedule Q01Dx01 at a dose of 16 mg/kg; type: functional; outline: as §1
# Mus musculus [14] = assay: In vivo antileukemic activity against P-388 cells in mice and the treated /control value was determined at schedule Q01Dx01 at a dose of 1 mg/kg; type: functional; outline: as §1
# Mus musculus [15] = assay: In vivo antileukemic activity against P-388 cells in mice and the treated /control value was determined at schedule Q01Dx01 at a dose of 64 mg/kg; type: functional; outline: as §1
# Mus musculus [16] = assay: In vivo antileukemic activity against P-388 cells in mice and the treated /control value was determined at schedule Q01Dx01 at a dose of 32 mg/kg; type: functional; outline: as §1
# Mus musculus [17] = assay: In vivo antileukemic activity against P-388 cells in mice and the treated /control value was determined at schedule Q01Dx01 at a dose of 128 mg/kg; type: functional; outline: as §1
SMILES,Critical concentration (Nucleic Acid [1]) [µg/mL],Affinity constant (Nucleic Acid [4]) [M⁻¹],T/C (Mus musculus [2]),T/C (Mus musculus [3]),T/C (Mus musculus [5]),No. of untreated cells (HeLa [6]) [%],No. of untreated cells (HEp-2 [7]) [%],T/C (Mus musculus [8]),T/C (Mus musculus [9]),T/C (Mus musculus [10]),No. of untreated cells (HEp-2 [11]) [%],No. of untreated cells (HeLa [12]) [%],T/C (Mus musculus [13]),T/C (Mus musculus [14]),T/C (Mus musculus [15]),T/C (Mus musculus [16]),T/C (Mus musculus [17])
COc1cccc2c1C(=O)c1c(O)c3c(c(O)c1C2=O)C[C@@](O)(C(=O)CO)C[C@@H]3O[C@H]1C[C@H](N)[C@H](O)[C@H](C)O1 [DOXORUBICIN],,,,,,,,,,,56,52,,,,,
CCN(CC)CCNc1ccc(NCCN(CC)CC)c2c1C(=O)c1ccccc1C2=O,0.16,3.17e+06,,107,,,,100,,95,88,98,112,117,97,103,111
CCN(CC)CCNc1cccc2c1C(=O)c1cccc(NCCN(CC)CC)c1C2=O,0.16,3.97e+06,,98,,,,107,,98,64,75,105,102,105,100,92

# Continued, in another order:
Critical concentration (Nucleic Acid [1]) [µg/mL],Affinity constant (Nucleic Acid [4]) [M⁻¹],SMILES,T/C (Mus musculus [2]),T/C (Mus musculus [3]),T/C (Mus musculus [5]),No. of untreated cells (HeLa [6]) [%],No. of untreated cells (HEp-2 [7]) [%],T/C (Mus musculus [8]),T/C (Mus musculus [9]),T/C (Mus musculus [10]),No. of untreated cells (HEp-2 [11]) [%],No. of untreated cells (HeLa [12]) [%],T/C (Mus musculus [13]),T/C (Mus musculus [14]),T/C (Mus musculus [15]),T/C (Mus musculus [16]),T/C (Mus musculus [17])
0.4,1.71e+06,CCN(CC)CCNc1cccc2c1C(=O)c1c(NCCN(CC)CC)cccc1C2=O,102,107,91,64,84,105,98,104,,,,,,,
0.8,1.48e+06,CCN(CC)CCNc1cccc2c1C(=O)c1ccccc1C2=O,,100,,96,92,100,,98,,,95,105,,,
